# In ChEMBL document CHEMBL1156597, “Structure-activity relationship of kahalalide F synthetic analogues” (J Med Chem, 2008):
# Columns and labels:
# [1] = Cytotoxicity against human HeLa-APL cells after 48 hrs by SRB assay; format: functional
# How it was run: (§1)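 Cells grown in RPMI 1640 with 10% FBS and penicillin/streptomycin at 37 °C and 5% CO₂, trypsinized, then seeded at 5 × 10³/well. After 18 h drug-free attachment, samples in DMSO/EtOH/PBS (0.5:0.5:99) were added for 48 h continuous exposure. Cells were fixed with cold TCA (1 h, 4 °C) and stained with SRB (10 min). Tris-solubilized stain read at 490 nm. Triplicate wells, mean ± SD; GI₅₀ derived.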
# [2] = Cytotoxicity against human IGROV cells after 48 hrs by SRB assay; format: functional; conditions: for CC50: read-out: LC50 (the source's name); how it was run: as §1
# SK-MEL-28 = assay: Cytotoxicity against human SK-MEL-28 cells after 48 hrs by SRB assay; format: functional, cell-based; conditions: Homo sapiens, SK-MEL-28, 48 h; for CC50: read-out: LC50 (the source's name); how it was run: as §1
# LoVo [3] = assay: Cytotoxicity against human LoVo cells after 48 hrs by SRB assay; format: functional; conditions: for CC50: read-out: LC50 (the source's name)
# [4] = Cytotoxicity against human IGROV-ET cells after 48 hrs by SRB assay; format: functional; conditions: for CC50: read-out: LC50 (the source's name); how it was run: as §1
# K562 = assay: Cytotoxicity against human K562 cells after 48 hrs by SRB assay; format: functional; conditions: K562, 48 h; for CC50: read-out: LC50 (the source's name); how it was run: as §1
# A549 = assay: Cytotoxicity against human A549 cells after 48 hrs by SRB assay; format: functional, cell-based; conditions: Homo sapiens, A549, 48 h; how it was run: as §1
# LoVo [5] = assay: Cytotoxicity against human doxorubicin resistant LoVo cells after 48 hrs by SRB assay; format: functional; conditions: for CC50: read-out: LC50 (the source's name); how it was run: as §1
# HT-29 = assay: Cytotoxicity against human HT29 cells after 48 hrs by SRB assay; format: functional, cell-based; conditions: Homo sapiens, HT-29, 48 h; for CC50: read-out: LC50 (the source's name); how it was run: as §1
# DU-145 = assay: Cytotoxicity against human DU145 cells after 48 hrs by SRB assay; format: functional, cell-based; conditions: Homo sapiens, DU-145, 48 h; for CC50: read-out: LC50 (the source's name); how it was run: as §1
# SK-BR-3 = assay: Cytotoxicity against human SKBR3 cells after 48 hrs by SRB assay; format: functional; conditions: SK-BR-3, 48 h; for CC50: read-out: LC50 (the source's name); how it was run: as §1
# HeLa = assay: Cytotoxicity against human HeLa cells after 48 hrs by SRB assay; format: functional; conditions: for CC50: read-out: LC50 (the source's name); how it was run: as §1
# PANC-1 = assay: Cytotoxicity against human PANC1 cells after 48 hrs by SRB assay; format: functional; conditions: PANC-1, 48 h; for CC50: read-out: LC50 (the source's name); how it was run: as §1
SMILES,LC50 (concentration giving 50% net cell kill) [1] [nM],CC50 [2] [nM],GI50 (SK-MEL-28; read-out: GI50) [nM],CC50 (SK-MEL-28) [nM],GI50 (LoVo [3]) [nM],TGI (LoVo [3]) [nM],CC50 (LoVo [3]) [nM],CC50 [4] [nM],GI50 (K562) [nM],TGI (K562) [nM],CC50 (K562) [nM],LC50 (A549) [nM],GI50 (LoVo [5]) [nM],TGI (LoVo [5]) [nM],CC50 (LoVo [5]) [nM],CC50 (HT-29) [nM],CC50 (DU-145) [nM],CC50 (SK-BR-3) [nM],CC50 (HeLa) [nM],CC50 (PANC-1) [nM],also measured
C/C=C1\NC(=O)[C@H](Cc2cccc(Cl)c2)NC(=O)[C@@H](C(C)C)NC(=O)[C@@H]([C@H](C)CC)NC(=O)[C@H](NC(=O)[C@H](NC(=O)[C@H](CCCN)NC(=O)[C@H]2CCCN2C(=O)[C@H](NC(=O)[C@@H](NC(=O)[C@@H](NC(=O)[C@H](NC(=O)CCCC(C)C)C(C)C)[C@@H](C)O)C(C)C)C(C)C)[C@H](C)CC)[C@H](C)OC(=O)[C@H](C(C)C)NC1=O,275,48.5,183,738,18.5,27.9,69.1,163,867,1220,1730,911,40.8,35.7,340,153,305,48.3,256,1700,GI50 [1]: 191 nM; TGI [1]: 172 nM; GI50 [2]: 44.7 nM; GI50 ([2]; read-out: GI50): 41 nM; GI50 (SK-MEL-28): 313 nM; TGI [4]: 97 nM; GI50 ([4]; read-out: GI50): 71.2 nM; GI50 (A549): 429 nM; GI50 (A549; read-out: GI50): 194 nM; GI50 (HT-29): 40.2 nM; TGI (HT-29): 42.5 nM; GI50 (DU-145): 173 nM; GI50 (DU-145; read-out: GI50): 100 nM; GI50 (SK-BR-3): 41.9 nM; GI50 (SK-BR-3; read-out: GI50): 49.6 nM; GI50 (HeLa): 98.3 nM; TGI (HeLa): 131 nM; GI50 (PANC-1): 869 nM; TGI (PANC-1): 1700 nM
C/C=C1\NC(=O)[C@H](Cc2ccccc2)NC(=O)[C@@H](C(C)C)NC(=O)[C@@H]([C@H](C)CC)NC(=O)[C@H](NC(=O)[C@H](NC(=O)[C@H](CCCNC(=O)CCC2CCCCC2)NC(=O)[C@H]2CCCN2C(=O)[C@H](NC(=O)[C@@H](NC(=O)[C@@H](NC(=O)[C@H](NC(=O)CCCC(C)C)C(C)C)[C@@H](C)O)C(C)C)C(C)C)[C@H](C)CC)[C@H](C)OC(=O)[C@H](C(C)C)NC1=O,893,459,94.3,327,39.2,63.4,201,547,–,–,17.7,365,93.5,93.7,93.8,130,853,94.7,799,163,GI50 [1]: 166 nM; TGI [1]: 264 nM; GI50 [2]: 89.8 nM; GI50 ([2]; read-out: GI50): 48.1 nM; GI50 (SK-MEL-28): 150 nM; GI50 [4]: 158 nM; GI50 ([4]; read-out: GI50): 103 nM; GI50 (A549): 196 nM; GI50 (A549; read-out: GI50): 109 nM; GI50 (HT-29): 66.6 nM; TGI (HT-29): 85 nM; GI50 (DU-145): 176 nM; GI50 (DU-145; read-out: GI50): 76.6 nM; GI50 (SK-BR-3): 39 nM; GI50 (SK-BR-3; read-out: GI50): 36.2 nM; GI50 (HeLa): 83.6 nM; TGI (HeLa): 175 nM
C/C=C1\NC(=O)[C@H](Cc2ccc(Cl)cc2)NC(=O)[C@@H](C(C)C)NC(=O)[C@@H]([C@H](C)CC)NC(=O)[C@H](NC(=O)[C@H](NC(=O)[C@H](CCCN)NC(=O)[C@H]2CCCN2C(=O)[C@H](NC(=O)[C@@H](NC(=O)[C@@H](NC(=O)[C@H](NC(=O)CCCC(C)C)C(C)C)[C@@H](C)O)C(C)C)C(C)C)[C@H](C)CC)[C@H](C)OC(=O)[C@H](C(C)C)NC1=O,286,112,214,931,21.6,55,83.8,175,696,1090,1690,934,57.1,44.9,340,143,388,206,362,1700,GI50 [1]: 215 nM; TGI [1]: 186 nM; GI50 [2]: 62.9 nM; GI50 ([2]; read-out: GI50): 46.3 nM; GI50 (SK-MEL-28): 393 nM; GI50 [4]: 122 nM; GI50 ([4]; read-out: GI50): 86.2 nM; GI50 (A549): 473 nM; GI50 (A549; read-out: GI50): 227 nM; GI50 (HT-29): 36.5 nM; TGI (HT-29): 73.5 nM; GI50 (DU-145): 189 nM; GI50 (DU-145; read-out: GI50): 112 nM; GI50 (SK-BR-3): 38.6 nM; GI50 (SK-BR-3; read-out: GI50): 39.7 nM; GI50 (HeLa): 193 nM; TGI (HeLa): 184 nM; GI50 (PANC-1): 1140 nM; TGI (PANC-1): 1700 nM
C/C=C1\NC(=O)[C@H](Cc2ccc(O)cc2)NC(=O)[C@@H](C(C)C)NC(=O)[C@@H]([C@H](C)CC)NC(=O)[C@H](NC(=O)[C@H](NC(=O)[C@H](CCCN)NC(=O)[C@H]2CCCN2C(=O)[C@H](NC(=O)[C@@H](NC(=O)[C@@H](NC(=O)[C@H](NC(=O)CC[C@@H](C)CC)C(C)C)[C@@H](C)O)C(C)C)C(C)C)[C@H](C)CC)[C@H](C)OC(=O)[C@H](C(C)C)NC1=O,1980,970,2370,2100,1830,2310,2690,1000,4920,4300,2700,1840,1030,1720,2170,748,1930,184,2100,2020,TGI (SK-MEL-28): 3820 nM; GI50 (HeLa): 3620 nM; TGI (HeLa): 4340 nM
C/C=C1\NC(=O)[C@@H]2Cc3ccccc3CN2C(=O)[C@@H](C(C)C)NC(=O)[C@@H]([C@H](C)CC)NC(=O)[C@H](NC(=O)[C@H](NC(=O)[C@H](CCCN)NC(=O)[C@H]2CCCN2C(=O)[C@H](NC(=O)[C@@H](NC(=O)[C@@H](NC(=O)[C@H](NC(=O)CC[C@@H](C)CC)C(C)C)[C@@H](C)O)C(C)C)C(C)C)[C@H](C)CC)[C@H](C)OC(=O)[C@H](C(C)C)NC1=O,1190,7450,1620,2090,2820,2910,3030,572,4890,4260,2680,1200,718,1250,1820,726,1930,296,1140,2010,TGI (SK-MEL-28): 1930 nM; TGI (A549): 1440 nM; GI50 (A549; read-out: GI50): 1750 nM; TGI (DU-145): 3830 nM; GI50 (DU-145; read-out: GI50): 4160 nM; TGI (SK-BR-3): 1900 nM; GI50 (SK-BR-3; read-out: GI50): 2300 nM
C/C=C1\NC(=O)[C@H](Cc2ccccc2)NC(=O)[C@@H](C(C)C)NC(=O)[C@@H]([C@H](C)CC)NC(=O)[C@H](NC(=O)[C@H](NC(=O)[C@H](CCCNC(=O)/C=C/CCC)NC(=O)[C@H]2CCCN2C(=O)[C@H](NC(=O)[C@@H](NC(=O)[C@@H](NC(=O)[C@H](NC(=O)CCCC(C)C)C(C)C)[C@@H](C)O)C(C)C)C(C)C)[C@H](C)CC)[C@H](C)OC(=O)[C@H](C(C)C)NC1=O,802,467,814,1120,75.6,82.4,90.6,517,1240,1820,1820,1090,140,116,96.9,268,876,102,908,1670,GI50 [1]: 503 nM; TGI [1]: 514 nM; GI50 [2]: 221 nM; GI50 ([2]; read-out: GI50): 179 nM; TGI (SK-MEL-28): 1120 nM; GI50 [4]: 250 nM; GI50 ([4]; read-out: GI50): 205 nM; TGI (A549): 1090 nM; GI50 (A549; read-out: GI50): 619 nM; GI50 (HT-29): 126 nM; TGI (HT-29): 103 nM; GI50 (DU-145): 876 nM; GI50 (DU-145; read-out: GI50): 661 nM; GI50 (SK-BR-3): 67.8 nM; GI50 (SK-BR-3; read-out: GI50): 55.7 nM; GI50 (HeLa): 407 nM; TGI (HeLa): 670 nM; GI50 (PANC-1): 1670 nM; TGI (PANC-1): 1670 nM
